Data as given in ChEMBL document CHEMBL1127457, “Nonpeptide renin inhibitors with good intraduodenal bioavailability and efficacy in dog” (J Med Chem, 1994).

Each compound was assayed against T1, Renin (Homo sapiens, UniProt P00797) (assay: Tested in vitro for its ability to inhibit the human plasma renin).
T1 sequence (P00797 whole entry): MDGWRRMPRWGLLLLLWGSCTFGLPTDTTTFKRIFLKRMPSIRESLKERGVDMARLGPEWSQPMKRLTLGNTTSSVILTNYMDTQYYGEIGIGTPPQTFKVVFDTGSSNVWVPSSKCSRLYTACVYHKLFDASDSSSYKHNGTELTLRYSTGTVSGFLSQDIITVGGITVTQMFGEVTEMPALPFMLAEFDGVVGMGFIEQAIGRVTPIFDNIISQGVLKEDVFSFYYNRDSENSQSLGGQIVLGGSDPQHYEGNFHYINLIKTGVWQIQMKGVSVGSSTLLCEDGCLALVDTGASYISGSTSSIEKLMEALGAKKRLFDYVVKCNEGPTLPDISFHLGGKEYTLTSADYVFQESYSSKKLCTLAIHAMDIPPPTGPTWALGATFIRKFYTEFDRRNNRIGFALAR
Format: cell-free
Outline: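 IC50 against renin in plasma from the named species (dog, ferret, human, rat); single determination in most cases.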

Compound	IC50
CCCC[C@H](N[C@@H](Cc1ccccc1)C(=O)N1CCC(OCOC)CC1)C(=O)N[C@@H](CC1CCCCC1)[C@@H](O)C[C@H](C(=O)NCCNC(=O)OCc1ccccc1)C(C)C	17 nM
CCCC[C@H](N[C@@H](Cc1ccccc1)C(=O)N1CCC(OCOC)CC1)C(=O)N[C@@H](CC1CCCCC1)[C@@H](O)C[C@H](C(=O)NCCC(=O)OCc1ccccc1)C(C)C	23 nM
CCCC[C@H](N[C@@H](Cc1ccccc1)C(=O)N1CCC(OCOC)CC1)C(=O)N[C@@H](CC1CCCCC1)[C@@H](O)C[C@H](C(=O)NCCNCCO)C(C)C	11 nM
CCCC[C@H](O[C@@H](Cc1ccccc1)C(=O)N1CCC(OCOC)CC1)C(=O)N[C@@H](CC1CCCCC1)[C@@H](O)C[C@H](C(=O)NCCCNC(=NC#N)SC)C(C)C	1.3 nM
CCCC[C@H](N[C@@H](Cc1ccccc1)C(=O)N1CCC(OCOC)CC1)C(=O)N[C@@H](CC1CCCCC1)[C@@H](O)C[C@H](C(=O)NCCN)C(C)C	9.7 nM
CCCC[C@H](N[C@@H](Cc1ccccc1)C(=O)N1CCC(OCOC)CC1)C(=O)N[C@@H](CC1CCCCC1)[C@@H](O)C[C@H](C(=O)NCCC(=O)O)C(C)C	8.4 nM
CCCC[C@H](N[C@@H](Cc1ccccc1)C(=O)N1CCC(OCOC)CC1)C(=O)N[C@@H](CC1CCCCC1)[C@@H](O)C[C@H](C(=O)NCC(C)(C)N)C(C)C	12 nM

These compounds were tested against T1, Renin (assay: Tested in vitro for its ability to inhibit the human plasma renin at pH of 7.4).
Format: cell-free

Compound	IC50
CCCC[C@H](O[C@@H](Cc1ccccc1)C(=O)N1CCC(OCOC)CC1)C(=O)N[C@@H](CC1CCCCC1)[C@@H](O)C[C@H](C(=O)NCCNC(N)=O)C(C)C	2.8 nM
CCCC[C@H](O[C@@H](Cc1ccccc1)C(=O)N1CCC(OCOC)CC1)C(=O)N[C@@H](CC1CCCCC1)[C@@H](O)C[C@H](C(=O)NCCNC(=O)OCc1ccccc1)C(C)C	11 nM
CCCC[C@H](O[C@@H](Cc1ccccc1)C(=O)N1CCC(OCOC)CC1)C(=O)N[C@@H](CC1CCCCC1)[C@@H](O)C[C@H](C(=O)NCCCNC(=O)OCc1ccccc1)C(C)C	4.3 nM
CCCC[C@H](O[C@@H](Cc1ccccc1)C(=O)N1CCC(OCOC)CC1)C(=O)N[C@@H](CC1CCCCC1)[C@@H](O)C[C@H](C(=O)NCc1nn[nH]n1)C(C)C	8.4 nM
CCCC[C@H](O[C@@H](Cc1ccccc1)C(=O)N1CCC(OCOC)CC1)C(=O)N[C@@H](CC1CCCCC1)[C@@H](O)C[C@H](C(=O)NCCCCN1CCOCC1)C(C)C	3.3 nM
CCCC[C@H](O[C@@H](Cc1ccccc1)C(=O)N1CCC(OCOC)CC1)C(=O)N[C@@H](CC1CCCCC1)[C@@H](O)C[C@H](C(=O)NCCCCN)C(C)C	4.3 nM
CCCC[C@H](O[C@@H](Cc1ccccc1)C(=O)N1CCC(OCOC)CC1)C(=O)N[C@@H](CC1CCCCC1)[C@@H](O)C[C@H](C(=O)NCCN)C(C)C	3.9 nM
CCCC[C@H](O[C@@H](Cc1ccccc1)C(=O)N1CCC(OCOC)CC1)C(=O)N[C@@H](CC1CCCCC1)[C@@H](O)C[C@H](C(=O)NCCNC(C)=O)C(C)C	2.6 nM
CCCC[C@H](O[C@@H](Cc1ccccc1)C(=O)N1CCC(OCOC)CC1)C(=O)N[C@@H](CC1CCCCC1)[C@@H](O)C[C@H](C(=O)NCCC(=O)OCC)C(C)C	12 nM
CCCC[C@H](O[C@@H](Cc1ccccc1)C(=O)N1CCC(OCOC)CC1)C(=O)N[C@@H](CC1CCCCC1)[C@@H](O)C[C@H](C(=O)NCCCNC(N)=S)C(C)C	2.5 nM
CCCC[C@H](O[C@@H](Cc1ccccc1)C(=O)N1CCC(OCOC)CC1)C(=O)N[C@@H](CC1CCCCC1)[C@@H](O)C[C@H](C(=O)NCCCNC(N)=O)C(C)C	2 nM
